Consider 3 compounds from ChEMBL document CHEMBL1125616, “Perfluorinated analogues of poison ivy allergens. Synthesis and skin tolerogenic activity in mice” (1991).

For assay [1], the species on record is Mus musculus. As to the kind of experiment: Increase in ear thickness was determined in mice after 48 hr of application of compound at a concentration of 1.56 mmol to right ear. Format: functional. The method, boiled down:
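Cross-reaction test in female BALB/c mice aged 6–7 weeks. Mice were sensitized on day 0 on the shaved lower abdomen with 15.6 mmol in acetone/olive oil 4:1 (100 μL). Four days later groups of 8 were challenged on the dorsal right ear with 1.56 mmol (25 μL). Ear thickness was measured by micrometer, and the increase taken at 48 h after challenge.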

Assay [2] is filed under the species Mus musculus. As to the kind of experiment: Mice was pretreated with 15.6 mmol (100 uL) on shaved abdomen in group III on Day 0.
For assay [3], the species on record is Mus musculus. As to the kind of experiment: Ear thickness increase measured at 48 hr after challenge in group III on Day 10. Format: functional. The method, boiled down: (§1)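 Female BALB/c mice aged 6–7 weeks, 8 per group. On day 0 each mouse was pretreated epicutaneously on the shaved abdomen with 15.6 mmol in acetone/olive oil 4:1 (100 μL). The same dose was given on day 4 to sensitize. On day 8 the dorsal right ear was challenged with 1.56 mmol in acetone:olive oil (25 μL). Ear thickness was read by micrometer on days 9–12, and the increase taken at 48 h after challenge.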

For assay [4], the species on record is Mus musculus. As to the kind of experiment: A challenge dose of 1.56 mmol (25 uL) was applied to right ear in group III on Day 8. Format: functional. The method, boiled down: as §1
Assay [5] is filed under the species Mus musculus. As to the kind of experiment: A challenge dose of 1.56 mmol (25 uL) was applied to right ear in group II. Format: functional. The method, boiled down: as §1
The species entered for assay [6] is Mus musculus. As to the kind of experiment: Mice was sensitized with 15.6 mmol (100 uL) on shaved abdomen in group III on Day 4.
The species entered for assay [7] is Mus musculus. As to the kind of experiment: Mice was pretreated with 15.6 mmol (100 uL) on shaved abdomen in group II on Day 0.
For assay [8], the species on record is Mus musculus. As to the kind of experiment: Mice was sensitized with 15.6 mmol (100 uL) on shaved abdomen in group II on Day 4.
For assay [9], the species on record is Mus musculus. As to the kind of experiment: Ear thickness increase measured at 48 hr after challenge in group II on Day 10. Format: functional. The method, boiled down: as §1

Take `CCCCCCCCCCCCCCCc1cccc(O)c1O`: the Ear thickness in the assay listed under Mus musculus [1] was determined as 68.5 µm.

Regarding `Oc1cccc(CCCCCC(F)(F)C(F)(F)C(F)(F)C(F)(F)C(F)(F)C(F)(F)F)c1O`, in the assay filed under Mus musculus [1], the Ear thickness was determined as 142 µm.

For the compound `Oc1cccc(CCCCCCCCCCCC(F)(F)C(F)(F)C(F)(F)C(F)(F)F)c1O`, the Tolerance in the assay filed under Mus musculus [2] turned out to be 9; in the assay listed under Mus musculus [4] it was 9; in the assay filed under Mus musculus [5], 10; in the assay filed under Mus musculus [6] it was 9; in the assay filed under Mus musculus [7] it was 9; in the assay filed under Mus musculus [8] it was 10. The figures for the Ear thickness in the assay listed under Mus musculus [3], in the assay filed under Mus musculus [1] and in the assay listed under Mus musculus [9] were 15 µm, 162 µm and 26 µm, respectively.
